TROY signal inh = inhibitors of TROY-driven NF-kB signaling, primary screen, Q293 LMP1-TROYcd cells, NF-kB luciferase, uHTS | inhibition, % at 10 µM | Q293 LMP1-TROYcd NF-kB luciferase reporter, 4 h | 0.98% of 360,000 active;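 active = compounds whose plate-normalised and pattern-corrected inhibition of the luciferase reporter signal at the single screening dose is 50% or more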
NR2E3 ag-1 = NR2E3 agonists in two-hybrid cells, primary screen, cell-based, luminescence, CHO-S, Gal4-NCOR/VP16-NR2E3 | luciferase | 0.35% of 360,000 active | AID 602229, 2012 | inhibition of corepressor binding, % at 3.98 µM;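 active = inhibition above the mean of all tested compounds plus 3 SD, cut at about 70% in these data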;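 note: 0% = DMSO with NR2E3 transfected cells and 100% = cells lacking NR2E3 construct; higher means lower luciferase signal from less NR2E3 corepressor binding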
Target sequence (Q9Y5X4 whole entry, looked up, the tested form may be a part): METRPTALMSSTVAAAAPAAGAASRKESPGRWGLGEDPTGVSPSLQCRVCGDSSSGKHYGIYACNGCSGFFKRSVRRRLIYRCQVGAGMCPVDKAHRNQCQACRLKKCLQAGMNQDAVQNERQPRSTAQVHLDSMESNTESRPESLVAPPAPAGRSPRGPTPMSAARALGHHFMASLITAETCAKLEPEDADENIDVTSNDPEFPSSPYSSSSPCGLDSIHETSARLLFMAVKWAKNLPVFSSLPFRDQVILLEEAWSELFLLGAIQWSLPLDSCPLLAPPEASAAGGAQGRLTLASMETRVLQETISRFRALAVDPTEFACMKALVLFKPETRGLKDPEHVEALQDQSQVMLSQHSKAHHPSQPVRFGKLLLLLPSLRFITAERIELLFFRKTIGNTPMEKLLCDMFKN
EBV LMP1 NFkB = EBV LMP1-driven NF-kappaB luciferase reporter inhibitors, primary screen, cell-based, luminescence, single point; LMP1-induced NF-kappaB luciferase reporter cells; inhibition, % at 12.5 µM; 0.69% of 350,000 active; AID 504558, 2011; in the data active = inhibition above about 41%; inconclusive = no clear call, values can overlap the other calls;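 note: 0% = neutral control wells and 100% = reference inhibitor control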
NR2E3 ag-2 = inhibitors of NR2E3-RetCOR corepressor binding, primary screen, NR2E3 agonist project, biochemical, TR-FRET, GST-NR2E3, biotin-RetCOR. 1536-well. inhibition of corepressor binding, % at 4.78 µM. 0.12% of 320,000 active. AID 2300, 2010;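 active = percent inhibition above the cutoff of mean plus 3 SD of all tested compounds, set per screening campaign, cut at about 20% in these data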;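 note: 0% = DMSO wells and 100% = biotin wells as full block of FRET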
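System: GST-NR2E3 and biotin-RetCOR proteins; probe or stimulus: 7 nM biotin-RetCOR; doses: compound at 4.8 µM, single dose; schedule: Compound–protein incubation for 5 h at 4 °C; detection: time-resolved FRET; read-out: percent inhibition; controls: biotin wells as high control, 0.6% DMSO wells as low control; format: 1536-well plates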
HIF act = HIF pathway transcriptional activators, primary screen, cell-based, U2OS HRE-luciferase, luminescence; U2OS HRE-luciferase reporter; normalized: DMSO 0%, desferrioxamine 100%; activation, % at 7.5 µM (by protocol); 0.32% of 300,000 active; AID 1910, 2009;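 active = mean activation of at least 10% of the iron chelator positive control signal, with at least half of replicates also reaching 10%; inconclusive = mean and replicate majority disagree about reaching 10%; inactive = mean and most replicates under 10%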
The depositor's hits bear a star; ? = inconclusive; / = no result shown. Sampled rows, rich in hits. Any-hit rate of the full collection: about 2%.

SMILES	TROY signal inh	NR2E3 ag-1	EBV LMP1 NFkB	NR2E3 ag-2	HIF act
CC(C)c1ccc(NC(=O)c2ccc(NC3=NC4CS(=O)(=O)CC4S3)cc2)cc1 (configuration not stated)	-19.1	-36.7	-0.5	3.2	0.8
O=C(Nc1ccc([N+](=O)[O-])cc1)C(=O)Nc1cccc(C(=O)O)c1	-29.4	-187.4	90.1*	0.9	-4.0
C=C(C(=O)c1ccccc1)C(CC(=O)c1ccccc1)c1ccccc1 (configuration not stated)	11.1	13.0	68.9*	2.3	0.2
COc1ccc(S(=O)(=O)NCc2ccco2)cc1C(=O)N1CCOCC1	-21.0	-9.1	1.7	2.4	-0.1
COc1cccc(C(=O)c2ccncc2C(=O)O)c1OC	6.3	-25.3	-2.5	/	/
Cc1ccc(C(=O)NN=CC(=O)c2ccccc2)c(C)c1	51.8*	-178.0	-34.8	/	/
CC(C(=O)NC1CCCc2ccccc21)N1CCN(Cc2ccc3c(c2)OCO3)CC1 (configuration not stated)	58.1*	-2.9	5.7	-1.1	-0.5
Cc1cc(C)cc(-n2ncc3c2CCCC3NC(=O)C2(C(N)=O)CC2)c1 (configuration not stated)	-3.9	11.8	7.3	-0.9	-0.1
CO[C@@]12[C@@H]3N[C@@H]3CN1C1=C(C(=O)C(N)=C(C)C1=O)[C@@H]2COC(N)=O	11.0	1.0	61.6*	/	/
Cc1ccc(C)c(S(=O)(=O)c2c[nH]c(=S)[nH]c2=O)c1	-20.5	-5.4	-13.5	1.1	0.5
O=C(Oc1c(Cl)cc(Cl)c2cccnc12)c1ccco1	57.8*	-8.3	37.8	1.9	0.1
Cc1ccc2nc(-c3ccccn3)[nH]c2c1	37.3	-96.5	40.7*	-2.1	-1.4
Nc1nc(-c2ccccn2)nc(N)c1Cc1ccccc1F	-33.2	13.6	-12.3	-3.2	4.0
Cc1cc(C)nc(SCc2cn3ccccc3n2)n1	-16.5	-8.4	-3.1	-0.9	1.1
CCOC(=O)C1=C(C)c2ccccc2OC1(C(=O)OCC)C(C)C (configuration not stated)	-6.1	-1.2	-1.8	/	/
COc1ccc(NS(=O)(=O)N2CCOCC2)cc1	23.3	5.1	-0.5	-2.1	0.0
O=C(CSc1nc2ccccc2c(=O)[nH]1)Nc1ccc(Br)cc1	-4.7	-31.8	-9.5	-2.9	38.1*
COC(=O)c1cc(=O)n(CCc2ccc(OC)cc2)c(=Nc2ccc(F)c(Cl)c2)s1	-12.9	10.2	-13.4	1.8	0.1
COc1ccc(Nc2cccccc2=O)cc1	-44.1	-49.1	1.9	-3.5	2.0
O=C(Nc1ccc2c(c1)OCCO2)c1coc2ccccc2c1=O	85.4*	-11.4	17.6	2.6	-0.2
CN(C(=O)c1cccc(NC(=O)Cc2ccc(NC(=O)C3CCN(C(=O)C4CC4)CC3)cc2)c1)C1CC1	-6.4	-11.1	-11.6	/	/
Cc1ccc2nc(CSc3nc(C)cc(C)c3C#N)[nH]c2c1	59.3*	-130.6	-74.8	3.1	0.7
COc1ccc(S(=O)(=O)N2CCOC2CNC(=O)C(=O)NCCc2ccc(S(N)(=O)=O)cc2)cc1 (configuration not stated)	-0.3	-17.4	1.5	3.2	0.2
O=C(O)c1cc(/C=C/c2ccc(N3CCOCC3)cc2)nc2ccccc12	8.9	-50.0	59.2*	-3.0	/
COc1ccc(OCC(=O)NC(=S)NNC(=O)COc2ccc(Br)cc2Cl)cc1	2.0	-68.0	-1.0	-1.3	0.5
CCOc1ccc(CCNS(=O)(=O)c2ccc3c(c2)N(C(C)=O)CCO3)cc1OCC	17.5	7.1	5.5	-0.5	0.7
CCNc1nc(CN2CCOCC2)nc2sc3c(c12)CCC3	-1.1	-11.0	64.9*	0.1	0.0
COc1ccc(/C=N/Nc2ccc(C(=O)O)cc2)cc1OC	-23.9	-116.8	-3.7	-7.0	-0.8

Bioassay records (PubChem)
